Experimental data taken from ChEMBL document CHEMBL2390912, “Aromatic glycosyl disulfide derivatives: evaluation of their inhibitory activities against Trypanosoma cruzi” (Bioorg Med Chem Lett, 2013).
pIC50: −log10 of the molar value.

Legend:
[1] = tested on: Trypanosoma cruzi; assay: Trypanocidal activity against Trypanosoma cruzi Y trypomastigotes infected in human HeLa cells at 4 degC after 18 hrs by hemocytometric analysis; assay type: functional, organism-based
[2] = tested on: Trypanosoma cruzi; assay: Trypanocidal activity against Trypanosoma cruzi Y trypomastigotes infected in human HeLa cells at 37 degC after 18 hrs by resazurin assay; assay type: functional, organism-based
Procedure, shortened: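 Tissue culture-derived trypomastigotes treated for 18 h at 37 °C. Read-out by fluorescence.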

O=C(Cn1ccnc1[N+](=O)[O-])NCc1ccccc1 [BENZNIDAZOLE]
pIC50 [1]: ≤ 3.30
pIC50 [2]: 4.59
